{"data": "Assay results of several laboratories", "target": "High affinity nerve growth factor receptor (NTRK1, Homo sapiens, UniProt P04629)"}
{"SMILES": "O=C(Nc1ccc(Cl)cc1)Nc1cccc(C(=O)Nc2ccc3[nH]ncc3c2)c1", "assay": "enzyme activity, inhibitor, FRET", "conditions": "1 µM", "inhibition [%]": 55.3}
{"SMILES": "CCN(CC)CCNC(=O)c1c(C)[nH]c(/C=C2\\C(=O)Nc3ccc(F)cc32)c1C", "assay": "enzyme activity, inhibitor", "conditions": "0.3 µM", "inhibition [%]": 91}
{"SMILES": "CN1CC(Oc2cnc(C#N)cc2-c2ccn3nc(NC(=O)C4CC4)cc3c2)C1", "assay": "enzyme activity, inhibitor", "conditions": "1 µM", "inhibition [%]": 5}
{"SMILES": "O=C(Nc1ccc2[nH]ncc2c1)c1cccc(NC(=S)Nc2ccc(C(F)(F)F)cc2)c1", "assay": "enzyme activity, inhibitor, FRET", "conditions": "1 µM", "inhibition [%]": 58}
{"SMILES": "CN(C)C1CCN(CC#Cc2nn(C3CCCC3)c3nc(NCc4ccccc4)ncc23)C1 (stereo not shown)", "assay": "enzyme activity, inhibitor, FRET", "conditions": "10 µM", "inhibition [%]": 65}
{"SMILES": "CSc1nc(C)c(-c2ccnc(Nc3ccc(N4CCOCC4)cc3)c2)[nH]1", "assay": "cell-free assay, inhibitor", "conditions": "10 µM", "inhibition [%]": 10.1}
{"SMILES": "O=C(Nc1cccc(C(=O)Nc2ccc3[nH]ncc3c2)c1)Nc1cccc(C(F)(F)F)c1", "assay": "enzyme activity, inhibitor, FRET", "conditions": "1 µM", "inhibition [%]": 67.4}
{"SMILES": "CNC(=O)c1ccccc1Nc1cc(Nc2ccc(N3CCOCC3)cc2OC)ncc1C(F)(F)F", "assay": "enzyme activity, inhibitor", "conditions": "1 µM", "inhibition [%]": "> 50"}
{"SMILES": "Cc1ccc(Nc2nccc(N(C)c3ccc4c(C)n(C)nc4c3)n2)cc1S(N)(=O)=O", "assay": "enzyme activity, inhibitor", "conditions": "0.3 µM", "inhibition [%]": 16}
{"SMILES": "COc1cc(C)c(Sc2cnc(NC(=O)c3ccc(N4CCN(CCCCCCCNC(=O)COc5cccc6c5C(=O)N(C5CCC(=O)NC5=O)C6=O)CC4)cc3)s2)cc1C(=O)N1CCN(C(C)=O)CC1 (stereo not shown)", "assay": "binding", "conditions": "1 µM", "inhibition [%]": "> 90"}
{"SMILES": "CNCc1ccc(-c2cc(-c3nc(-c4ccc(S(=O)(=O)C(C)C)cc4)cnc3N)on2)cc1", "assay": "enzyme activity, inhibitor", "conditions": "0.4 µM", "inhibition [%]": 13}
{"SMILES": "CNC(=O)c1cc(Oc2ccc(NC(=O)Nc3ccc(Cl)c(C(F)(F)F)c3)cc2)ccn1", "assay": "enzyme activity, inhibitor", "conditions": "10 µM", "inhibition [%]": 98}
{"SMILES": "CNC(=O)c1cc2c(Oc3ccc(NC(=O)C4(C(=O)Nc5ccc(F)cc5)CC4)cc3)ccnc2cc1OC", "assay": "enzyme activity, inhibitor, radiometric", "conditions": "1 µM", "inhibition [%]": 99}
{"SMILES": "COc1cc2ncnc(Nc3ccc(Oc4ccccc4)c(C)c3C)c2cc1OC", "assay": "enzyme activity, inhibitor", "conditions": "1 µM", "inhibition [%]": -1}
{"SMILES": "O=C(Nc1ccccc1)Nc1cccc(C(=O)Nc2ccc3[nH]ncc3c2)c1", "assay": "enzyme activity, inhibitor, FRET", "conditions": "1 µM", "inhibition [%]": 33.2}
{"SMILES": "CCCS(=O)(=O)Nc1ccc(F)c(C(=O)c2c[nH]c3ncc(-c4ccc(Cl)cc4)cc23)c1F", "assay": "enzyme activity, inhibitor", "conditions": "1 µM", "inhibition [%]": "< 10"}
